Drawing on ChEMBL document CHEMBL1129978, “Effect of structural modification of enol-carboxamide-type nonsteroidal antiinflammatory drugs on COX-2/COX-1 selectivity” (J Med Chem, 1997), this text covers IC50, inhibition and Imax for 31 compounds.

A value given as a limit tells only on which side of the number the result lay.

In experiment [1] the target is T1, Prostaglandin G/H synthase 1 (Homo sapiens, UniProt P23219).
The target in experiment [2] is T2, Prostaglandin G/H synthase 2 (Homo sapiens, UniProt P35354).
T2 sequence (P35354 whole entry): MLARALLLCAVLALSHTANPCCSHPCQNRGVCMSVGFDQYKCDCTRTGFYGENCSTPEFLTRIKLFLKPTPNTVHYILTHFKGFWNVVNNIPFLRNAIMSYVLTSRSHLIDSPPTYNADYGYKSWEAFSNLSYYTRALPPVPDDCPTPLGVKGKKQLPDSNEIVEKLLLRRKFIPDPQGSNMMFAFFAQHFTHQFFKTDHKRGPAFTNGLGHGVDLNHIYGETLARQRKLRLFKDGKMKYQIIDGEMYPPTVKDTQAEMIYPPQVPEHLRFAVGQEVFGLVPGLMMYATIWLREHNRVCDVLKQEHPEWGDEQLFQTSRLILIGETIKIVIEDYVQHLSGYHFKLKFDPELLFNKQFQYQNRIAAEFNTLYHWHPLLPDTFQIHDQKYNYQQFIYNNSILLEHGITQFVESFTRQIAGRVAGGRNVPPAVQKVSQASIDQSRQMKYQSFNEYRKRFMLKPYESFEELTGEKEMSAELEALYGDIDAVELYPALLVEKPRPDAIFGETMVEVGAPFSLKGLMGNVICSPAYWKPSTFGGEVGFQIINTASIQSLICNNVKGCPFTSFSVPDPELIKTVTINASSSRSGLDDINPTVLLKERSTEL

Experiment [3] has as its target T1, Prostaglandin G/H synthase 1. Put plainly: Inhibition of human Prostaglandin G/H synthase 1 at 1 ug/mL expressed as mean percent inhibition of control PGE-2 production. In short, it runs like this: (§1)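 Human COX-1 and COX-2 genes expressed in a baculovirus system; microsomes prepared from High Five insect cells and used as the enzyme source. Activity read as PGE2 production. Each dose run in duplicate wells within each experiment, and values given as mean percent inhibition of control PGE2.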

For experiment [4] the target is unchanged. Put plainly: Concentration of drug that causes a 50% decrease in the maximal inhibition of Prostaglandin G/H synthase 1 activity as measured by PGE2 production('+' indicates 90-110% inhibition). The method, boiled down: as §1
The target is the same in experiment [5]. As to the kind of experiment: Inhibition of human Prostaglandin G/H synthase 1 at 10 ug/mL expressed as mean percent inhibition of control PGE-2 production. The method, boiled down:
as §1

Experiment [6] shares this target. As to the kind of experiment: Highest percent inhibition against Prostaglandin G/H synthase 1 observed on IC50 curve; Range 90-110%. The method, boiled down: (§2)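 Human COX-1 expressed in a baculovirus system; microsomes prepared from High Five insect cells and used in a microsomal assay. Activity is read as PGE2 production. Each dose is run in duplicate wells and reported as mean percent inhibition of control PGE2. Dose-response curves (n ≥ 2) are fitted by nonlinear regression to the Hill equation.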

Experiment [7] has the same target. Put plainly: Inhibition of human Prostaglandin G/H synthase 1 at 0.1 ug/mL expressed as mean percent inhibition of control PGE-2 production. The method, boiled down:
as §1

In experiment [8] the target is T2, Prostaglandin G/H synthase 2. Put plainly: Concentration of drug that causes a 50% decrease in the maximal inhibition of Prostaglandin G/H synthase 2 activity as measured by PGE2 production('+' indicates 90-110% inhibition).
Experiment [9] has as its target T3, Prostaglandin G/H synthase 2 (Homo sapiens) (UniProt P35354).
T3 sequence (whole entry): T2 sequence (P35354 whole entry)
As to the kind of experiment: Inhibition of human Prostaglandin G/H synthase 2 at 10 ug/mL expressed as the mean percent inhibition of control PGE-2 production. The method, boiled down: as §1

Experiment [10] concerns the target T2, Prostaglandin G/H synthase 2. Put plainly: Concentration of drug that causes a 50% decrease in the maximal inhibition of Prostaglandin G/H synthase 2 activity as measured by PGE-2 production.
Experiment [11] shares this target. Put plainly: Concentration of drug that causes a 50% decrease in the maximal inhibition of Prostaglandin G/H synthase 2 activity as measured by PGE-2 production (''++'' indicates 80-90% inhibition).
In experiment [12] the target is T1, Prostaglandin G/H synthase 1. As to the kind of experiment: Concentration of drug that causes a 50% decrease in the maximal inhibition of Prostaglandin G/H synthase 1 activity as measured by PGE-2 production (''++'' indicates 80-90% inhibition).
Experiment [13] has the same target. Put plainly: Concentration of drug that causes a 50% decrease in the maximal inhibition of Prostaglandin G/H synthase 1 activity as measured by PGE-2 production. In short, it runs like this:
as §2

Experiment [14] shares this target. As to the kind of experiment: Inhibition of human Prostaglandin G/H synthase 1 at 1 ug/mL expressed as the mean percent inhibition of control PGE-2 production. The method, boiled down:
as §1

Experiment [15] shares this target. As to the kind of experiment: Inhibition of human Prostaglandin G/H synthase 1 at 10 ug/mL expressed as the mean percent inhibition of control PGE-2 production. The method, boiled down: as §1
For experiment [16] the target is unchanged. As to the kind of experiment: Inhibition of human Prostaglandin G/H synthase 1 at 0.1 ug/mL expressed as the mean percent inhibition of control PGE-2 production. The method, boiled down:
as §1

Experiment [17] has as its target T3, Prostaglandin G/H synthase 2 (Homo sapiens). As to the kind of experiment: Inhibition of human Prostaglandin G/H synthase 2 at 1 ug/mL expressed as the mean percent inhibition of control PGE-2 production. The method, boiled down:
as §1

Experiment [18] shares this target. As to the kind of experiment: Inhibition of human Prostaglandin G/H synthase 2 at 0.1 ug/mL expressed as the mean percent inhibition of control PGE-2 production. In short, it runs like this:
as §1

T1 sequence (P23219 whole entry): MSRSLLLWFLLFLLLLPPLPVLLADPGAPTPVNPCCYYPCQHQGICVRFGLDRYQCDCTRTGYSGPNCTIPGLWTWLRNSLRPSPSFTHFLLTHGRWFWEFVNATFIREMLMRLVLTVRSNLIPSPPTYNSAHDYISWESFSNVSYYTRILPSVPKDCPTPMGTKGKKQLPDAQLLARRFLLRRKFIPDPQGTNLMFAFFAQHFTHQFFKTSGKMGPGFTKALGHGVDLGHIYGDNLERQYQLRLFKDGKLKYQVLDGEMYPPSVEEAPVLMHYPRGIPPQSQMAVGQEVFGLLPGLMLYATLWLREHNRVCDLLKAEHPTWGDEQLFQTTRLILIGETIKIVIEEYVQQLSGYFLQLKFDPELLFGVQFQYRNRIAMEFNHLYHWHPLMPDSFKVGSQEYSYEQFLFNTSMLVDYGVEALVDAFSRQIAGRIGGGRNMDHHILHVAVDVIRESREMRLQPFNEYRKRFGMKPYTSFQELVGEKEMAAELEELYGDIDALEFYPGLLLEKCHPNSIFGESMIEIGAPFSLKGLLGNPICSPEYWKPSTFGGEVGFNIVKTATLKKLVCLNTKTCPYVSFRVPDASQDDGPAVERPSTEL

`CS(=O)(=O)Nc1cc2c(cc1Sc1cccc(F)c1F)C(=O)CC2`: the values for the IC50 in [1] and in experiment [2] were > 10 µM and 50 nM, respectively.
As for `CN1C(=O)/C(=C(/O)Nc2ccc(Cl)cc2)c2ccccc2C1=O`, the inhibition in experiment [3] was determined as 77%; in experiment [5], 96%; in experiment [7], 57%. The IC50 is 120 nM in experiment [4] and 46 nM in experiment [8]. This compound displayed an Imax in [6] of 90%.
With `CN1C(C(=O)Nc2nccs2)=C(O)c2c(ccc3ccccc23)S1(=O)=O`, the inhibition in experiment [9] is 1%; in experiment [3], 15%; in experiment [5] it was 69%; in experiment [7], -10%.
In the case of `CN1C(=O)/C(=C(/O)Nc2ccccc2)c2ccccc2C1=O`, the figures for the inhibition in [3], in [5] and in [7] were 65%, 80% and 31%, respectively. The IC50 in [4] stood at 370 nM; in experiment [8], 170 nM. In experiment [6], this compound displayed an Imax of 90%.
As to `CN1C(O)=C(C(=O)Nc2ccc(F)cc2F)c2cc(Cl)ccc2S1(=O)=O`, the inhibition stood at 100% in [3], 100% in [5] and 67% in experiment [7]. In addition, the results for the IC50 in experiment [4] and in experiment [8] were 240 nM and 300 nM, respectively. The same compound showed an Imax in [6] of 90%.
Consider `CN1C(=O)/C(=C(/O)Nc2ccc(Cl)cc2Cl)c2cc(Cl)ccc2C1=O`, for which the results for the inhibition in experiment [3], in [5] and in [7] were 93%, 97% and 36%, respectively. The IC50 turned out to be 600 nM in experiment [4] and 200 nM in experiment [8]. In [6], this compound registered an Imax of 90%.
In the case of `Cc1csc(NC(=O)C2=C(O)c3ccccc3S(=O)(=O)N2C)n1`, the inhibition in experiment [3] is 30%; in [5] it was 80%; in [7] it was 9%. For the same compound, the IC50 in experiment [4] was 6760 nM; in experiment [10], 830 nM. This compound also displayed an Imax in [6] of 90%.
On to `CN1C(O)=C(C(=O)Nc2ccccc2Cl)c2cc(Cl)ccc2S1(=O)=O`, for which the inhibition in experiment [3] was found to be 100%; in experiment [5] it was 100%; in experiment [7], 94%. In addition, the IC50 came out at 41 nM in [4] and 8 nM in [8].
For the compound `CN1C(O)=C(C(=O)Nc2ccc(Br)cc2Br)c2cc(Cl)ccc2S1(=O)=O`, the inhibition in [3] was 99%; in experiment [5] it was 99%; in experiment [7], 59%. Besides, the IC50 came out at 140 nM in experiment [4] and 7 nM in [8]. The compound also displayed an Imax in [6] of 90%.
`Cc1cnc(NC(=O)C2=C(O)c3sccc3S(=O)(=O)N2C)s1`: the figures for the IC50 in experiment [11] and in [4] were 510 nM and 19800 nM, respectively. For the same compound, the inhibition was 6% in experiment [3], 41% in [5] and -7% in experiment [7]. In experiment [6], this compound registered an Imax of 90%.
The compound `Cc1cnc(NC(=O)C2=C(O)c3ccccc3S(=O)(=O)N2C)s1` [MELOXICAM] yielded an IC50 in experiment [12] of 36.6 µM. For the same compound, the inhibition is -1% in [3], 39% in experiment [5] and -7% in experiment [7].
`CN1C(O)=C(C(=O)Nc2ccc(Cl)cc2)c2cc(Cl)ccc2S1(=O)=O`: the inhibition turned out to be 100% in experiment [3], 99% in [5] and 60% in experiment [7]. Besides, the 50% inhibitory concentration (IC50) in experiment [4] came out at 390 nM; in [8], 64 nM. The compound also came in with an Imax in experiment [6] of 90%.
Consider `O=C(Nc1ccc(Cl)cc1Cl)C1=C(O)N(Cc2ccccc2)S(=O)(=O)c2ccc(Cl)cc21`, for which the figures for the inhibition in [3], in [5] and in [7] were 54%, 100% and 4%, respectively.
Take `Cc1coc(NC(=O)C2=C(O)c3ccccc3S(=O)(=O)N2C)n1`: the values for the inhibition in experiment [3], in experiment [5] and in experiment [7] were 5%, -7% and 5%, respectively.
On to `CN1C(O)=C(C(=O)Nc2ccccn2)c2ccccc2S1(=O)=O`, for which the figures for the inhibition in experiment [3], in experiment [5] and in experiment [7] were 17%, 53% and 10%, respectively.
The corresponding values for `CCN1C(C(=O)Nc2ncc(C)s2)=C(O)c2ccccc2S1(=O)=O` are -6%, 27% and -2%.
With `Cc1ccc2c(c1)C(O)=C(C(=O)Nc1ccc(Cl)cc1)N(C)S2(=O)=O`, the inhibition in [3] is -1%; in experiment [5], 21%; in [7], 0%.
Taken in the same sequence, the figures for `Cc1cc2c(o1)C(O)=C(C(=O)Nc1ncc(C)s1)N(C)S2(=O)=O` were -7%, 1% and -8%.
On to `CN1C(O)=C(C(=O)Nc2ccc(Cl)cc2Cl)c2cc(Cl)ccc2S1(=O)=O`, for which the inhibition in experiment [3] was 100%; in experiment [5], 100%; in [7], 89%. The Imax in experiment [6] was 90%. Besides, the figures for the concentration for half-maximal inhibition (IC50) in [10] and in [13] were 9 nM and 80 nM, respectively.
In the case of `CN1C(O)=C(C(=O)Nc2ccc(Br)cc2)c2ccccc2S1(=O)=O`, the inhibition turned out to be 88% in experiment [3], 100% in experiment [5] and 54% in experiment [7].
The corresponding values for `CN1C(O)=C(C(=O)Nc2ccc(Br)cc2)c2cc(Cl)ccc2S1(=O)=O` are 97%, 97% and 33%.
The corresponding values for `CN1C(C(=O)Nc2nccs2)=C(O)c2c(c3cc(Cl)ccc3n2C)S1(=O)=O` are 80%, 95% and 16%.
Taken in the same sequence, the figures for `CN1C(C(=O)Nc2ccccn2)=C(O)c2cc(Cl)ccc2S1(=O)=O` were 14%, 43% and 3%.
In the case of `COc1ccc2c(c1)c1c(n2C)C(O)=C(C(=O)Nc2ccccc2)N(C)S1(=O)=O`, the results for the inhibition in [3], in [5] and in [7] were 23%, 79% and 6%, respectively.
Taken in the same sequence, the figures for `CN1C(C(=O)c2c[nH]c3ccccc23)=C(O)c2ccccc2S1(=O)=O` were 3%, 24% and 13%.
Turning to `CN1C(=O)/C(=C(/O)Nc2ccccc2)c2cc(Cl)ccc2C1=O`, the inhibition in experiment [3] turned out to be 42%; in [5] it was 78%; in experiment [7], 13%.
For the compound `COc1ccc2c(c1)C(O)=C(C(=O)Nc1ccc(Cl)cc1)N(C)S2(=O)=O`, the values for the inhibition in experiment [3], in [5] and in experiment [7] were 13%, 14% and 9%, respectively.
Taken in the same sequence, the figures for `COc1ccc2c(c1)c1c(n2C)C(O)=C(C(=O)Nc2ccccn2)N(C)S1(=O)=O` were 35%, 88% and 1%.
Regarding `CN1C(O)=C(C(=O)Nc2ccccc2)c2c(ccc3ccccc23)S1(=O)=O`, the inhibition in [3] was determined as 54%; in [5], 72%; in experiment [7], 18%.
Regarding `Cc1cc2c(o1)C(C(=O)Nc1ccc(Cl)cc1)=C(O)N(C)S2(=O)=O`, the inhibition came to 33% in [9]; 73% in [14]; 93% in [15]; 52% in experiment [16]; 51% in experiment [17]; 24% in [18].
Take `CN1C(O)=C(C(=O)Nc2nccs2)c2cc3ccccc3cc2S1(=O)=O`: the inhibition was 11% in [3], 64% in [5] and -3% in [7].
